CCR6 antag = blocks CCL20-driven beta-arrestin recruitment at human CCR6; P51684; 0.49% of 340,000 active; inhibition, % at 20 µM; CHO-K1 CCR6 PathHunter beta-arrestin, luminescence, CCL20-stimulated;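 active means compounds whose inhibition of the agonist-driven luminescence signal at 20 µM reaches about 50%, limit read from the data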;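 further: cells stimulated with CCL20 at 14 nM final; plate controls were DMSO with CCL20 for no effect and DMSO without agonist for full effect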
CXCR6 block = inhibitors of human CXCR6 receptor | O00574 | AID 602244 | inhibition, % at 20 µM | CHO-K1 PathHunter CXCR6 beta-arrestin, luminescence | 0.36% of 360,000 active; in the data active means inhibition above about 34%, passing the limit was not always enough;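 further: antagonist mode with CXCL16 agonist at 10 nM final; 0% = 10 nM CXCL16 with DMSO and 100% = unstimulated wells without agonist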
Target sequence (O00574 whole entry, looked up): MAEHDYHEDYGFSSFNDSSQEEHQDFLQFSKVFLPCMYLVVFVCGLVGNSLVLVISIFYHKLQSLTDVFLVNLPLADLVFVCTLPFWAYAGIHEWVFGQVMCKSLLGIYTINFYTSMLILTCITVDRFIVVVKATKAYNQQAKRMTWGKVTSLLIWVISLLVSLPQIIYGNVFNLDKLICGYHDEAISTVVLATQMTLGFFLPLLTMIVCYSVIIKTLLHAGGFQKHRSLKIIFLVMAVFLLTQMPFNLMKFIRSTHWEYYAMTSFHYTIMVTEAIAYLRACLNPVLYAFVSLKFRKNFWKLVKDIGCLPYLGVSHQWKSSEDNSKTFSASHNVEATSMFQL
APJ antagonist = APJ receptor antagonism | 0.32% of 330,000 active | CHO-K1 APJ beta-arrestin complementation, luminescence | P35414 | inhibition, % at 20 µM | AID 2521;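 active means inhibition above about 40% at 20 µM, limit read from the data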;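 further: cells challenged with 10 nM apelin-13 agonist together with compound; plate controls were apelin-13 plus DMSO wells for no effect and DMSO wells lacking apelin-13 for full effect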
APJ agonist = activates the human apelin receptor APJ; CHO-K1 APJ PathHunter beta-arrestin, luminescence; 0% DMSO wells, 100% apelin; activation, % at 20 µM; 0.11% of 330,000 active;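 active means activation more than six SD over the plate average, tested at 20 µM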;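 further: 0% = DMSO alone and 100% = apelin-13 at 10 nM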
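Assay system: engineered CHO-K1 APJ arrestin reporter cells; Amount: 1000 CHO-K1 reporter cells seeded per well; Dosing: one dose, 20 µM compound, 1% DMSO; Times: compound stimulation 90 min at 25 °C, detection 60 min; Measured by: luminescent beta-gal fragment complementation, chemiluminescent substrate; Read-out: APJ–arrestin association signal; Controls: DMSO vs Apelin-13 10 nM.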
EBI2 block = blocks human EBI2 receptor beta-arrestin signaling; inhibition, % at 5 µM; 0.81% of 360,000 active; EBI2 beta-arrestin recruitment, luminescence, 7a,25-OHC stimulated; P32249; in the data active means inhibition above about 38%;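 further: enzyme fragment complementation signal reports receptor beta-arrestin coupling in cells; 0% = agonist plus DMSO wells and 100% = wells without agonist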
APJ antag confirm = confirmation of human APJ apelin receptor antagonists; shares compounds with APJ antagonist; APJ beta-arrestin recruitment, luminescence, antagonist mode; inhibition, % at 20 µM; 66% of 950 active; AID 2766; in the data active means inhibition above about 50%
Numbers without * were called inactive; x = no result shown. Most compounds without a hit are left out; they make up all but 1.5% or so of the library.

SMILES	CCR6 antag	CXCR6 block	APJ antagonist	APJ agonist	EBI2 block	APJ antag confirm
[O-]/C(=C(\C(=S)Nc1ccccc1F)[n+]1ccccc1)c1ccc(OC(F)F)cc1	19	-2	48*	-9	-8	22
Cc1cc(Nc2nc3ccccc3nc2Cl)n(-c2ccc([N+](=O)[O-])cc2)n1	56*	33	49*	-12	40	-2
OCC1(CO)COC(c2ccccc2)=N1	3	10	16	-4	7	x
Cc1[nH]n(C(N)=S)c(=O)c1N=Nc1ccc([N+](=O)[O-])cc1Cl	60*	42*	51*	-6	17	80*
O=C(Nc1nnc(SCc2ccc(F)cc2)s1)c1cnccn1	20	2	49*	-4	-7	60*
Cc1c(Nc2nc(-c3ccc(Cl)cc3)cs2)c(=O)n(-c2ccccc2)n1C	1	2	-13	-4	-7	x
Cc1ccc(NC(=S)NCC2CCCO2)cc1 (stereo not given)	11	-1	45*	-2	-12	20
CCn1c(SCC(=O)NNC(=O)Cc2ccccc2)nnc1-c1ccccc1	-11	-3	12	-2	-3	x
Cc1ccc(S(=O)(=O)Nc2nc3ccccc3nc2Nc2cccc(S(=O)(=O)N3CCCC3)c2)cc1	2	7	74*	-1	-18	1
CCCN(CCC)C(=S)NC(=O)c1ccc(-c2ccccc2)cc1	37	23	45*	-8	21	7
CCC(=O)N1CCc2cc(S(=O)(=O)N3CCCCCC3)ccc21	5	-4	-30	-1	-7	x
CCC[N+](CC#Cc1ccccc1)(CCC)CC(=O)c1ccc(Cl)cc1	43	15	60*	-11	9	53*
COc1ccccc1Cc1c(-c2ccc(OC)c(OC)c2)nc2cc(C)c(Br)c(C)n12	x	10	x	x	14	x
Cc1ccnc2nc(C(=O)Nc3cc(Cl)ccc3N3CCOCC3)nn12	8	0	57*	-6	8	21
CCN(Cc1ccccc1)c1ccc(N=Nc2nn(C)c(C)c2[N+](=O)[O-])cc1	64*	49*	44*	-7	20	113*
COC(=O)[C@@]12C[C@@H](CC(=O)NCCCN3CCCC3=O)C(=O)N(Cc3ccc4c(c3)OCO4)C1=CCC(C)(C)C2	x	x	x	x	-7	x
O=C(NC(c1ccccc1)c1ccc2ccccc2n1)C1CCN(Cc2ccc(Oc3ccccc3)cc2)CC1 (stereo not given)	x	6	x	x	15	x
NS(=O)(=O)c1ccc(N=Nc2c(=O)[nH]n3c(=O)c4c([nH]c23)CCCC4)cc1	35	25	45*	-9	8	58*
CCC(=O)N1CCN(c2cc(C)ccc2C)CC1	-8	2	17	-8	4	x
CC(=O)Nc1ccc(S(=O)(=O)N(C)c2ccccc2)cc1	15	-5	5	-5	-6	x
FC(F)(F)c1cccc(Sc2nc(-c3ccccc3)nnc2C(F)(F)F)c1	46	46*	43*	-5	16	91*
CC(=O)c1ccc(N2CCN(C(=O)c3ccc4[nH]c(C)c(C)c4c3)CC2)cc1	4	-2	5	0	14	x
C/C(=N\NC(=O)c1cc(Br)ccc1O)c1ccccn1	54*	40	44*	-13	36	33
O=C(O)CC(NC(=O)CCC1CCCCC1)c1cc([N+](=O)[O-])ccc1Cl (stereo not given)	-2	-2	4	-3	2	x
CCN(CC)c1ccc(C(=O)NC(=S)Nc2cc(S(=O)(=O)N3CCOCC3)ccc2-n2cncn2)cc1	34	9	41*	-7	10	82*
SMILES	CCR6 antag	CXCR6 block	APJ antagonist	APJ agonist	EBI2 block	APJ antag confirm
COc1ccc(NC(=O)C2Cc3c(-c4cccc(NC(C)=O)c4)ccnc3O2)cn1 (stereo not given)	x	-6	x	x	-7	x
Cc1cccc2cc3c(N)c(C(=O)N4CCOCC4)sc3nc12	23	7	51*	-11	2	7
COc1cccc(Nc2ccc([N+](=O)[O-])c3nonc23)c1	47	18	41*	-6	-8	68*
N#Cc1c(N)n(CCc2ccc(F)cc2)c2nc3ccccc3nc12	20	14	65*	-1	12	-7
O=C(CN1CCN(c2ncc(C(F)(F)F)cc2Cl)CC1)N1CCN(c2ncc(C(F)(F)F)cc2Cl)CC1	10	-4	7	13	2	x
O=C(COC(=O)c1cc2ccccc2oc1=O)c1cccc([N+](=O)[O-])c1	52*	29	48*	-6	12	83*
CN(C)c1cccc(F)c1C(=O)NC(=O)Nc1ccc(Cl)cc1	8	-2	x	x	-2	x
O=C(Sc1cccc2cccnc12)c1ccccc1Br	x	35	52*	-5	49*	85*
CC(C)NC(=O)N(C)C[C@H]1Oc2cc(C#Cc3ccc(F)cc3)ccc2S(=O)(=O)N([C@H](C)CO)C[C@H]1C	x	10	x	x	14	x
COc1cccc(-c2oc3c(c2-c2ccc(OC)nc2)C(O)CCC3)c1 (stereo not given)	x	13	x	x	2	x
CCOC(=O)C1=CCCN(S(=O)(=O)c2ccc(C)cc2)C1	x	0	x	x	-6	x
Cc1csc(NC(=O)c2ccc3nc[nH]c3c2)n1	1	-11	-6	6	-7	x
COc1cc(C(=O)N2CCN(c3cccc(C)c3C)CC2)cc(OC)c1OC	-2	4	50*	-4	-1	5
O=C(Cc1ccccc1)NCC(=O)OCC(=O)c1ccc(Cl)c([N+](=O)[O-])c1	91*	48*	89*	-11	17	144*
CCOc1ccc(/C=C2/SC(=O)NC2=S)cc1	21	6	13	0	0	x
O=C(/C=C/c1ccco1)N1CCN(c2ccccc2)CC1	9	2	13	-1	2	x
CN(C)c1ccc(/C=C/c2ccc3ccccc3[n+]2C)cc1	53*	48*	64*	-3	6	89*
Cc1cnc(C=O)c2cccc([N+](=O)[O-])c12	x	2	x	x	3	x
O=[N+]([O-])c1ccc(NNC(=S)Nc2ccccc2)cc1	67*	38	43*	-11	8	99*
CS(=O)(=O)Nc1ccc(S(=O)(=O)NC2CCCCC2)cc1	4	-7	46*	-3	-4	28
Cc1cc(C)c2cc(C#N)c(NCCNC(=O)c3ccccn3)nc2c1	x	x	x	x	-8	x
Cc1cc(NC(=O)CN2CC(C)OC(C)C2)n(-c2nc3ccccc3s2)n1 (stereo not given)	8	4	21	-1	18	x
CCOC(=O)c1sc2nc(C)nc(N3CCCCC3C)c2c1C (stereo not given)	2	2	-17	-2	19	x
COc1ccc(OC)c(NC(=O)CS(=O)(=O)Cc2ccccc2)c1	5	-7	-53	-2	2	x

High-throughput results as filed in PubChem.
